# Runt-CBFb FRET: Runt domain-CBFb interaction inhibition; hit rate 0.46% among 220,000; inhibition, % at 20 µM; Cerulean-Runt/Venus-CBFb FRET ratio 530/480, 1 h;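 active = inhibition over about 50% at 20 µM in the single-dose screen, limit read from the data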;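 also: 0% = DMSO wells and 100% = excess unlabeled CBFb competitor control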
#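 Measured by: fluorescence energy transfer, 422 nm excitation, 530/480 nm emission; Assay system: Cerulean-Runt domain; Medium: Tris pH 7.5 buffer with BSA; Measure: loss of energy transfer signal; Controls: 5 µM unlabeled CBFb as full-inhibition high control; Incubation: protein complex preformed 1 h, compound exposure 1 h, room temperature, dark.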
# Runt-SMMHC FRET: Runt domain-CBFb-SMMHC interaction inhibition. Q01196+Q13951. Cerulean-Runt/Venus-CBFb-SMMHC FRET ratio 530/480, 1 h. inhibition, % at 20 µM. hit rate 0.74% among 220,000. AID 1434;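 active = mean inhibition across duplicate retests at 20 µM reaching about 50%, limit read from the data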;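 also: 0% = DMSO wells and 100% = wells with excess untagged CBFb-SMMHC; inhibitors lower the FRET ratio by blocking Runt binding to CBFb-SMMHC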
# Hck-Nef inh: inhibitors of human Hck kinase activated by Nef; hit rate 0.68% among 220,000; Recombinant Hck-YEEI plus Nef, Z-Lyte FRET kinase assay; P08631; inhibition, % at 20 µM;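 active = Hck-Nef kinase inhibition above about 50%, limit read from the data; inactive = inhibition below that limit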;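 also: 0% = DMSO with Hck plus Nef and 100% = Hck alone without Nef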
# Target sequence (P08631 whole entry, looked up): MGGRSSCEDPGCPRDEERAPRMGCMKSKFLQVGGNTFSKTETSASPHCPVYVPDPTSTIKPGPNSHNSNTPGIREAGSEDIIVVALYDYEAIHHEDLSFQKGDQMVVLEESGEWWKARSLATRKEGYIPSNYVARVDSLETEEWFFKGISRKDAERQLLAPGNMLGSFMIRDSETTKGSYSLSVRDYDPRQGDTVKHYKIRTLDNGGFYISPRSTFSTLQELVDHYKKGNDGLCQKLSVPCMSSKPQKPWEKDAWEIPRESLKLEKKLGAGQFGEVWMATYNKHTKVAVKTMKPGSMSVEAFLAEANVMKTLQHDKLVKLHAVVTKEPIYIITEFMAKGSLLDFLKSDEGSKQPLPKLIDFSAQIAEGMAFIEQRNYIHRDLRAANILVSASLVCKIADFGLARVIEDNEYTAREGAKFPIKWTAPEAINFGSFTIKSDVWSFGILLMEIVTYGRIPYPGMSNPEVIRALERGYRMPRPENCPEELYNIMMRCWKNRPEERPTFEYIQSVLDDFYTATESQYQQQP
# RanGTP-Imp inh: inhibitors of RanGTP-importin-beta interaction, primary screen, biochemical, FRET, CFP-Ran, YFP-importin-beta, homogeneous; inhibition, % (concentration not given with the values); hit rate 1.1% among 300,000; AID 2216; cell-free CFP-Ran/YFP-importin-beta FRET ratio;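 active = more than half of the replicate wells show a fall in the fluorescence ratio signal beyond about 16%, limit read from the data, passing the limit was not always enough; inconclusive = exactly half of the replicate wells pass the set limit; inactive = fewer than half of replicates pass the limit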;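 also: 0% = DMSO wells and 100% = Ran loaded with GDP instead of GTP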
# * hit, by the source's call; ? = inconclusive; / = not tested or not shown. Most compounds without a hit are left out; they make up all but 1.7% or so of the library.
SMILES,Runt-CBFb FRET,Runt-SMMHC FRET,Hck-Nef inh,RanGTP-Imp inh
COc1ccc2nc(Nc3sc4c(c3C(N)=O)CCCC4)sc2c1,45,67*,6,/
Cc1cc2cccc(C)c2nc1SCC(=O)NC1CCCCC1,/,/,/,4
CCCN1C=CC(=CC=C(C#N)C#N)C=C1,-14,-30,-3,34*
COc1ccc(N=Cc2cc3c(cc2O)OC(N)=C(C#N)C3c2ccccc2)cc1 (centres undefined),49,88*,1,10
CSc1nc(=S)c2[nH]c(=S)[nH]c2[nH]1,13,51*,-152,-2
CCCCC(=O)Nc1sc2c(c1-c1nc3ccccc3s1)CCN(C(C)=O)C2,2,-2,66*,/
O=c1c2ccccc2[nH]c2ccc(O)cc12,/,/,/,166*
CN1/C(=C/C=C(/C#N)C(N)=O)C(C)(C)c2ccccc21,61*,-14,2,115*
COc1ccc(N2C(=O)CSC2c2ccccc2F)c(OC)c1 (centres undefined),/,/,/,2
O=C(OCc1cccc(C(F)(F)F)c1)c1cc(S(=O)(=O)N2CCOCC2)ccc1F,/,/,/,3
Cc1cc(/C=C2\SC(=S)N(Cc3ccco3)C2=O)c(C)n1-c1ccccc1,-19,-106,1,21*
Cc1cc(C)c2cc(C#N)c(N3CCCN(C(=S)NCCCN(C)C)CC3)nc2c1,/,/,/,35*
O=C(O)c1ccc(Oc2c(C(F)(F)F)oc3cc(O)ccc3c2=O)cc1,-3,-13,17,24*
O=C1OCCN1C(=O)[C@H]1[C@H](c2ccc(Cl)cc2)C(c2cccc(Cl)c2)=NN1c1ccccc1,28,57,11,30*
CCCc1cc(=O)oc2c3c(c(Cl)cc12)OCN(CCCO)C3,/,/,/,62*
O=C(Cc1ccc(Cl)cc1)Nc1ccc(CN2CCCCC2)cc1,-2,1,0,1
COc1cc(-c2nnc(SCc3cc(=O)oc4cc(O)c(O)cc34)o2)cc(OC)c1OC,67*,59*,11,9
CC(C)(C)c1ccccc1NC(=S)NC1CCCCC1,-2,-3,22,83*
CN(Cc1ccccc1)S(=O)(=O)c1ccc(NC(=O)c2ccccc2C(=O)O)cc1,/,/,/,-7
COc1ccc(N2CSC3=C(C#N)C(c4cc(OC)c(OC)cc4OC)CC(=O)N3C2)c(OC)c1 (centres undefined),29,38,-1,0
O=C(Nc1ccc2[nH]c(=O)[nH]c2c1)c1ccc(Cl)c(Cl)c1,0,0,-7,-13
COc1ccc(C2C(C#N)=C(N)Oc3cc(O)ccc32)cc1OC (centres undefined),10,42,4,56*
Cc1c(Cc2ccccc2)c(=O)n2c([nH]c3ccccc32)c1C#N,-2,2,25,9
COc1ccccc1OCC(=O)N1CCN(C(=O)c2ccco2)CC1,/,/,/,5
CCCc1cc(NCCCN2CCOCC2)n2c(nc3ccccc32)c1C#N,12,62,101*,13
SMILES,Runt-CBFb FRET,Runt-SMMHC FRET,Hck-Nef inh,RanGTP-Imp inh
CCNC(=O)/C(C#N)=C/c1c(N2CCN(Cc3ccc4c(c3)OCO4)CC2)nc2c(C)cccn2c1=O,50*,63*,4,9
CCCSc1nnc(-c2c[nH]c3ccccc23)n1C,2,2,2,-3
O=C(CCCCCn1c(=S)[nH]c2ccc(Br)cc2c1=O)NCC1CCCO1 (centres undefined),0,1,10,0
CCCCN(CCCC)c1nc2ccccc2nc1C(C#N)C(=O)NCCCOC (centres undefined),3,26,-2,32*
Cc1ccc2c(n1)sc1c(-c3ccc(Br)cc3)c(C#N)c(N)nc12,32,92,22,79*
CCOC(=O)N1CCN(C(=O)CCc2ccc(S(=O)(=O)NC(C)(C)C)cc2)CC1,/,/,/,3
Cc1ccc(-n2c(=O)cc(N3CCC(C)CC3)[nH]c2=O)cc1,0,0,2,2
COc1ccc(C2(C(=O)NCCc3ccccc3)CCCC2)cc1OC,/,/,/,2
O=C(N/N=C/c1ccc([N+](=O)[O-])cc1)c1ccc(COc2ccccc2-c2ccccc2)cc1,1,2,29,-1
COC(=O)c1cc2c(-c3ccccc3)c(C)c3ccccn3c-2c1C(=O)OC,9,9,6,27*
O=C(NNC(=S)Nc1ccccc1)C1CC1,1,-3,-1,-3
CCOc1ccccc1N=c1oc2cc(O)ccc2cc1C(=O)NCC1CCCO1 (centres undefined),53*,59*,59*,180*
C=CCn1cc(-c2ccccc2)cc(C#N)c1=O,2,6,3,-7
CCCC(=O)Nc1ccc2nn(-c3ccc(OC)cc3)nc2c1,/,/,/,-1

# Screening data (PubChem BioAssay)
